How the values were obtained:
Pancreas [1] = assay: Biodistribution in pancreas of BALB/c nude mouse xenografted with human A375 cells at 0.8 to 1 MBq, iv after 60 mins by gamma-counter; assay type: ADME, organism-based, A-375; conditions: in vivo, 1 h
Procedure, shortened: (§1)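 Female Balb/c nude mice with s.c. A375 flank tumors, studied 26 days after tumor induction. Tracer 0.8-1 MBq in 100 μL saline given i.v. Groups of n = 5 killed at 15, 30, 60 and 120 min. Organs weighed and counted in a γ-counter against dilutions of the injected dose. Values are % ID/g wet tissue, mean ± SD.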

Blood [2] = assay: Biodistribution in blood of BALB/c nude mouse xenografted with human A375 cells at 0.8 to 1 MBq, iv after 30 mins by gamma-counter; assay type: ADME, organism-based, A-375; conditions: in vivo, 0.5 h; procedure, shortened: as §1
Bone [3] = assay: Biodistribution in bone of BALB/c nude mouse xenografted with human A375 cells at 0.8 to 1 MBq, iv after 120 mins by gamma-counter; assay type: ADME, organism-based, Bone element, A-375; conditions: in vivo, 2 h; procedure, shortened: as §1
[4] = Drug level in tumor extract of BALB/c nude mouse xenografted with human A375 cells assessed as radioactivity in protein fraction after 0.25 to 2 hrs; assay type: ADME, Neoplasm, A-375; conditions: in vivo
Procedure, shortened: (§2)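 Female Balb/c nude mice bore subcutaneous A375 flank tumors and received 18-20 MBq tracer iv. Plasma or tissue was sonicated in 10% TCA with unlabeled FPHCys and KF, then centrifuged at 6000g; the pellet was re-extracted twice. Protein-bound fraction is pellet versus supernatant radioactivity, sampled at 0.25, 1 and 2 h.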

Brain [5] = assay: Biodistribution in brain of BALB/c nude mouse xenografted with human A375 cells at 0.8 to 1 MBq, iv after 30 mins by gamma-counter; assay type: ADME, organism-based, A-375; conditions: in vivo, 0.5 h; procedure, shortened: as §1
Brain [6] = assay: Biodistribution in brain of BALB/c nude mouse xenografted with human A375 cells at 0.8 to 1 MBq, iv after 120 mins by gamma-counter; assay type: ADME, organism-based, A-375; conditions: in vivo, 2 h; procedure, shortened: as §1
Bone [7] = assay: Biodistribution in bone of BALB/c nude mouse xenografted with human A375 cells at 0.8 to 1 MBq, iv after 15 mins by gamma-counter; assay type: ADME, organism-based, Bone element, A-375; conditions: in vivo, 0.25 h; procedure, shortened: as §1
HT-29 = assay: Cellular uptake in human HT-29 cells assessed as accumulation per 10^5 cells after 4 hours by gamma-counter; assay type: ADME, cell-based; conditions: ht-29, 4 h
Procedure, shortened: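 Cells seeded at 2.5 × 10^5 per well in RPMI-1640 with 10% FBS and 2 mM L-glutamine, attached overnight, then washed with warm PBS. Incubated at 37 °C with 0.37 MBq [18F]tracer in PBS for 2–240 min. Cells washed with ice-cold PBS, lysed in 0.2 N NaOH and counted by γ-counter. Read as % applied dose per 10^5 cells, decay-corrected, n = 3.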

Pancreas [8] = assay: Biodistribution in pancreas of BALB/c nude mouse xenografted with human A375 cells at 0.8 to 1 MBq, iv after 120 mins by gamma-counter; assay type: ADME, organism-based, A-375; conditions: in vivo, 2 h; procedure, shortened: as §1
Brain [9] = assay: Metabolic stability in brain of BALB/c nude mouse xenografted with human A375 cells assessed as radioactivity after 1 hrs by HPLC analysis; assay type: ADME, tissue-based, A-375; conditions: in vivo
Procedure, shortened: (§3)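 A375-tumored Balb/c nude mice received 18-20 MBq tracer iv. Plasma and urine were spiked with unlabeled FPHCys and KF and injected directly; tissues were sonicated in saline with carrier and centrifuged at 6000g. Radio-HPLC on C18 with methanol/phosphate buffer pH 6 gave intact fraction as authentic peak over total activity, at 0.25, 1 and 2 h.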

[10] = Biodistribution in tumor of BALB/c nude mouse xenografted with human A375 cells at 0.8 to 1 MBq, iv after 30 mins by gamma-counter; assay type: ADME, organism-based, Neoplasm, A-375; conditions: in vivo, 0.5 h; procedure, shortened: as §1
[11] = Metabolic stability in human A375 cells xenografted in BALB/c nude mouse assessed as radioactivity after 0.25 to 2 hrs by HPLC analysis; assay type: ADME, cell-based, A-375; conditions: in vivo; procedure, shortened: as §3
Kidney [12] = assay: Biodistribution in kidney of BALB/c nude mouse xenografted with human A375 cells at 0.8 to 1 MBq, iv after 30 mins by gamma-counter; assay type: ADME, organism-based, A-375; conditions: in vivo, 0.5 h; procedure, shortened: as §1
Blood [13] = assay: Biodistribution in blood of BALB/c nude mouse xenografted with human A375 cells at 0.8 to 1 MBq, iv after 15 mins by gamma-counter; assay type: ADME, organism-based, A-375; conditions: in vivo, 0.25 h; procedure, shortened: as §1
A-375 = assay: Drug uptake in human A375 cells in presence of amino acid transport system A inhibitor MeAIB; assay type: ADME, cell-based
Procedure, shortened: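 Cells were prepared as for the uptake assay and preincubated at 37 °C with inhibitor at 12.5 mmol/L in PBS; controls received PBS. 0.37 MBq [18F]tracer was added and incubated 30 min at 37 °C. Cells were washed cold, lysed and γ-counted. Uptake is given as % of the control group, n = 3.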

Pancreas [14] = assay: Biodistribution in pancreas of BALB/c nude mouse xenografted with human A375 cells at 0.8 to 1 MBq, iv after 15 mins by gamma-counter; assay type: ADME, organism-based, A-375; conditions: in vivo, 0.25 h; procedure, shortened: as §1
Kidney [15] = assay: Biodistribution in kidney of BALB/c nude mouse xenografted with human A375 cells after 60 mins by PET/CT imaging; assay type: ADME, organism-based, A-375; conditions: in vivo, 1 h
Procedure, shortened: (§4)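 Female Balb/c nude mice with A375 tumors (1×10^6 cells in Ca/Mg-free PBS injected s.c. in left flank at 6 weeks old). Mice under isoflurane in oxygen. 10 min CT scan, then 18-20 MBq tracer in 100 μL saline given i.v. with a 2 h PET acquisition. Coronal images at 60 min postinjection; n = 3.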

Heart = assay: Biodistribution in heart of BALB/c nude mouse xenografted with human A375 cells at 0.8 to 1 MBq, iv after 120 mins by gamma-counter; assay type: ADME, organism-based, A-375; conditions: in vivo, 2 h; procedure, shortened: as §1
Lung [16] = assay: Biodistribution in lungs of BALB/c nude mouse xenografted with human A375 cells at 0.8 to 1 MBq, iv after 30 mins by gamma-counter; assay type: ADME, organism-based, A-375; conditions: in vivo, 0.5 h; procedure, shortened: as §1
Lung [17] = assay: Biodistribution in lungs of BALB/c nude mouse xenografted with human A375 cells at 0.8 to 1 MBq, iv after 15 mins by gamma-counter; assay type: ADME, organism-based, A-375; conditions: in vivo, 0.25 h; procedure, shortened: as §1
[18] = Biodistribution in tumor of BALB/c nude mouse xenografted with human A375 cells at 0.8 to 1 MBq, iv after 15 mins by gamma-counter; assay type: ADME, organism-based, Neoplasm, A-375; conditions: in vivo, 0.25 h; procedure, shortened: as §1
Kidney [19] = assay: Biodistribution in kidney of BALB/c nude mouse xenografted with human A375 cells at 0.8 to 1 MBq, iv after 60 mins by gamma-counter; assay type: ADME, organism-based, A-375; conditions: in vivo, 1 h; procedure, shortened: as §1
Blood [20] = assay: Biodistribution in blood of BALB/c nude mouse xenografted with human A375 cells at 0.8 to 1 MBq, iv after 60 mins by gamma-counter; assay type: ADME, organism-based, A-375; conditions: in vivo, 1 h; procedure, shortened: as §1
Muscle tissue [21] = assay: Biodistribution in muscle of BALB/c nude mouse xenografted with human A375 cells at 0.8 to 1 MBq, iv after 60 mins by gamma-counter; assay type: ADME, organism-based, A-375; conditions: in vivo, 1 h; procedure, shortened: as §1
Pancreas [22] = assay: Metabolic stability in pancreas of BALB/c nude mouse xenografted with human A375 cells assessed as radioactivity after 0.25 to 1 hrs by HPLC analysis; assay type: ADME, tissue-based, A-375; conditions: in vivo; procedure, shortened: as §3
Urinary bladder = assay: Biodistribution in bladder of BALB/c nude mouse xenografted with human A375 cells after 60 mins by PET/CT imaging; assay type: ADME, organism-based, A-375; conditions: in vivo, 1 h; procedure, shortened: as §4
Lung [23] = assay: Biodistribution in lungs of BALB/c nude mouse xenografted with human A375 cells at 0.8 to 1 MBq, iv after 120 mins by gamma-counter; assay type: ADME, organism-based, A-375; conditions: in vivo, 2 h; procedure, shortened: as §1
Brain [24] = assay: Drug level in brain cortex extract of BALB/c nude mouse xenografted with human A375 cells assessed as radioactivity in protein fraction after 0.25 to 2 hrs; assay type: ADME, tissue-based, A-375; conditions: in vivo; procedure, shortened: as §2
Muscle tissue [25] = assay: Biodistribution in muscle of BALB/c nude mouse xenografted with human A375 cells at 0.8 to 1 MBq, iv after 15 mins by gamma-counter; assay type: ADME, organism-based, A-375; conditions: in vivo, 0.25 h; procedure, shortened: as §1

| Structure (SMILES) | Drug uptake (Pancreas [1]) [% ID/g] | Drug uptake (Blood [2]) [% ID/g] | Drug uptake (Bone [3]) [% ID/g] | Drug uptake [4] [%] | Drug uptake (Brain [5]) [% ID/g] | Drug uptake (Brain [6]) [% ID/g] | Drug uptake (Bone [7]) [% ID/g] | Drug uptake (HT-29) [%] | Drug uptake (Pancreas [8]) [% ID/g] | Stability (Brain [9]) [%] | Drug uptake [10] [% ID/g] | Stability [11] [%] | Drug uptake (Kidney [12]) [% ID/g] | Drug uptake (Blood [13]) [% ID/g] | Drug uptake (A-375) | Drug uptake (Pancreas [14]) [% ID/g] | Drug uptake (Kidney [15]) | Drug uptake (Heart) [% ID/g] | Drug uptake (Lung [16]) [% ID/g] | Drug uptake (Lung [17]) [% ID/g] | other results |
| --- | --- | --- | --- | --- | --- | --- | --- | --- | --- | --- | --- | --- | --- | --- | --- | --- | --- | --- | --- | --- | --- |
| Cl.N[C@@H](CCSCCC[18F])C(=O)O | 6.97 | 4.44 | 1.69 | 1 | 2.57 | 2.57 | 3.33 | 2 | 3.77 | 90 | 8.28 | 82 | 12.6 | 5.17 | Active | 14.3 | Active | 1.37 | 5.07 | 5.21 | Drug uptake [18]: 9.41 % ID/g; Drug uptake (Kidney [19]): 5.96 % ID/g; Drug uptake (Blood [20]): 2.32 % ID/g; Drug uptake (Muscle tissue [21]): 2.52 % ID/g; Stability (Pancreas [22]): 85%; Drug uptake (Urinary bladder): Active; Drug uptake (Lung [23]): 1.63 % ID/g; Drug uptake (Brain [24]): 1%; Drug uptake (Muscle tissue [25]): 4.12 % ID/g |
| Cl.N[C@H](CCSCCC[18F])C(=O)O | 4.79 | 2.51 | 1.05 | 1 | 1.56 | 0.25 | 2.55 | 1.6 | 1.43 | 90 | 5.87 | 82 | 6.49 | 3.51 | Active | 37.1 | Active | 0.4 | 2.84 | 4.11 | Drug uptake [18]: 6.01 % ID/g; Drug uptake (Kidney [19]): 2.75 % ID/g; Drug uptake (Blood [20]): 0.89 % ID/g; Drug uptake (Muscle tissue [21]): 1.44 % ID/g; Stability (Pancreas [22]): 85%; Drug uptake (Urinary bladder): Active; Drug uptake (Lung [23]): 0.85 % ID/g; Drug uptake (Brain [24]): 1%; Drug uptake (Muscle tissue [25]): 2.12 % ID/g |

Source: ChEMBL document CHEMBL1687936, “Radiosynthesis and biological evaluation of L- and D-S-(3-[18F]fluoropropyl)homocysteine for tumor imaging using positron emission tomography” (J Med Chem, 2011)
